Results on one compound are retold here after ChEMBL document CHEMBL1123129, “Hypolipidemic activity of indan-1,3-dione derivatives in rodents” (J Med Chem, 1985).

The target of assay [1] is T1, 3-hydroxy-3-methylglutaryl-coenzyme A reductase (Mus musculus) (UniProt Q01237).
T1 sequence (whole entry): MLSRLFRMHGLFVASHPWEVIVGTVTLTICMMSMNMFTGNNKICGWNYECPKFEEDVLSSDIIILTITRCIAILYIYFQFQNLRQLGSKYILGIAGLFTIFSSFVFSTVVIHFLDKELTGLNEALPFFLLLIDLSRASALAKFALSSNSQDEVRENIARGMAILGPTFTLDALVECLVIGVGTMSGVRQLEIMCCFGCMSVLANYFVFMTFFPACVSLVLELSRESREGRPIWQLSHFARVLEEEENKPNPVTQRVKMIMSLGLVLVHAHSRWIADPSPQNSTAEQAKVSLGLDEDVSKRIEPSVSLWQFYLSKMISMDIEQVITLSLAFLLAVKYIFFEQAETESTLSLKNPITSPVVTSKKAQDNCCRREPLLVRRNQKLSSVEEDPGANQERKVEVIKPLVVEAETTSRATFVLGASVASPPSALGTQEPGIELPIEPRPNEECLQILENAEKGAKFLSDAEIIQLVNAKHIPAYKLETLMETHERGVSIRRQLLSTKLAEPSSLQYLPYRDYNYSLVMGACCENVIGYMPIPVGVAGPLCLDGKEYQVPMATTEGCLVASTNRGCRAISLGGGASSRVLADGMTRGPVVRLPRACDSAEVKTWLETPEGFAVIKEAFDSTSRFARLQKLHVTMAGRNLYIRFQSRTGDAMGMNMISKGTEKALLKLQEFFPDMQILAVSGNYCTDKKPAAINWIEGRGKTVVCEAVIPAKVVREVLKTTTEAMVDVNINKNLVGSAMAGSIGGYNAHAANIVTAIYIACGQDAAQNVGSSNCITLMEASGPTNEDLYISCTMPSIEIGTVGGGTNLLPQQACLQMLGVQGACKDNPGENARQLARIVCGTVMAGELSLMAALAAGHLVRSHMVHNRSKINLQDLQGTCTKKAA
The experiment in a line: In Vitro evaluation for the CF1 liver enzyme activity on HMG CoA reductase at concentration 200 uM. The procedure, abridged: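 Liver was taken from CF1 male mice and made into 10% homogenates, which were incubated with test compound at 50, 100 or 200 µM. Each enzyme was assayed by its literature method, and protein was measured by Lowry. N = 6. Activity is expressed as % of untreated control ± SD.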

Assay [2] concerns Rattus norvegicus. The experiment in a line: Compound was evaluated for the hypolipidemic activity at 20 mg/kg per day orally for 14 days on protein content in rat LDL. It counts as functional. Conditions: route oral. The procedure, abridged:
(§1)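 Male Sprague–Dawley rats (~300 g) were dosed orally each day. Blood was drawn from the abdominal vein. Lipoprotein fractions (chylomicron, VLDL, LDL, HDL) were separated by the Hatch–Lees and Havel methods. Each fraction was assayed for cholesterol, triglyceride (enzymatic kit), neutral lipids, phospholipids and Lowry protein. Values are % of 1% CMC vehicle control, N = 6.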

Assay [3] relates to Rattus norvegicus. In words: Compound was evaluated for the hypolipidemic activity at 20 mg/kg per day orally for 14 days against neutral lipids in rat lipoprotein chylomicron. The class given is functional. Conditions: route oral. The procedure, abridged:
as §1

The subject of assay [4] is Rattus norvegicus. The experiment in a line: Compound was evaluated for the hypolipidemic activity at 20 mg/kg per day orally for 14 days on phospholipids content in rat feces. The class given is functional. Conditions: route oral. The procedure, abridged:
(§2)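 Male Sprague–Dawley rats were dosed orally for 14 days. Liver, small intestine and a 24-h fecal collection were lipid-extracted. Extracts were assayed for cholesterol (modified Liebermann–Burchard), triglyceride (enzymatic kit), neutral lipids, phospholipids and protein. Values are % of 1% CMC vehicle control, mean ± SD, N = 6.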

Assay [5] deals with Mus musculus. In words: Compound was evaluated for the hypolipidemic activity in CF1 male mice at a dose of 20 mg/kg orally for Serum cholesterol at 16th day. The class given is functional. Conditions: route oral. The procedure, abridged: (§3)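 CF1 male mice received the agent orally in 1% CMC at 10–60 mg/kg per day. Tail-vein blood was taken on days 9 and 16. Serum cholesterol was measured by modified Liebermann–Burchard on duplicate 25-µL samples, and serum triglyceride on day 16 in duplicate 50-µL samples. Values are % of vehicle control, mean ± SD, N = 6; Student's t test.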

Assay [6] is filed under the species Mus musculus. In words: In Vitro evaluation for the CF1 liver enzyme activity on Hepatic lipoprotein lipase at concentration 200 uM. It counts as functional. The gist of the method:
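Mouse liver enzymes assayed in vitro on 10% homogenates of CF1 male mouse liver, with test drug added at 50–200 μM. Each enzyme follows a published procedure. Protein is measured by Lowry. Activity is given as % of untreated control (X ± SD, N = 6).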

Assay [7] concerns Rattus norvegicus. The experiment in a line: Compound was evaluated for the hypolipidemic activity at 20 mg/kg per day orally for 14 days on cholesterol content in rat HDL. It counts as functional. Conditions: route oral. The procedure, abridged: as §1
Assay [8] has as its system Rattus norvegicus. In words: Compound was evaluated for the hypolipidemic activity at 20 mg/kg per day orally for 14 days on lipid content in rat feces. Conditions: route oral. The class given is functional. The procedure, abridged:
as §2

The subject of assay [9] is Mus musculus. In words: Compound was evaluated for the hypolipidemic activity in CF1 male mice at a dose of 40 mg/kg orally for Serum cholesterol at 16th day. Conditions: route oral. The class given is functional. The procedure, abridged:
as §3

For assay [10], the system named is Rattus norvegicus. The experiment in a line: Compound was evaluated for the hypolipidemic activity in Sprague-Dawley rats at a dose of 20 mg/kg orally for Serum triglyceride at 16th day. The class given is functional. The settings on record: route oral. The gist of the method: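 Sprague–Dawley male rats (~350 g) received 20 mg/kg per day orally, with 1% CMC as the vehicle control; N = 6. Tail-vein blood was taken between 8:00 and 9:30 a.m. on days 9 and 16 and spun for 3 min to obtain serum. Cholesterol was measured by a modified Liebermann–Burchard reaction and triglyceride by kit. Values are % control ± SD; significance by Student's t test.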

Assay [11] has as its system Rattus norvegicus. In words: Compound was evaluated for the hypolipidemic activity at 20 mg/kg per day orally for 14 days on triglycerides content in rat liver. It counts as functional. Conditions: route oral. The procedure, abridged: as §2

Take `COc1ccc(C2C(=O)c3ccccc3C2=O)cc1` [ANISINDIONE]: the Control in [1] was 105%; in the assay on Rattus norvegicus [2], 95%; in the assay on Rattus norvegicus [3] it was 99%; with Rattus norvegicus [4], 100%; in the assay on Mus musculus [5], 62%; in the assay filed under Mus musculus [6] it was 93%. Besides, the Control in the assay on Rattus norvegicus [7] is given as 216%; in the assay on Rattus norvegicus [8] it was 103%; in the assay with Mus musculus [9], 48%; in the assay on Rattus norvegicus [10], 59%; with Rattus norvegicus [11], 37%.
